In ChEMBL document CHEMBL2311407, “Design and synthesis of diazatricyclodecane agonists of the G-protein-coupled receptor 119” (J Med Chem, 2013):

Tests used:
[1] = Cmax in Sprague-Dawley rat at 3 mg/kg, po dosing in 0.5% methylcellulose; assay type: ADME, organism-based; set-up: dose 3 mg/kg, route oral; details: in vivo
Outline: (§1)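 Rats were dosed orally at 3 mg/kg in 0.5% methylcellulose. Plasma concentrations are total drug. Data are mean ± SD of three animals. F is based on 1 mg/kg rat iv PK.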

[2] = Oral bioavailability in Sprague-Dawley rat at 3 mg/kg administered as spray dried dispersion; assay type: ADME, organism-based; details: in vivo
Outline: (§2)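 Rats were dosed po at 0.6 mL/kg with a 25% amorphous spray dried dispersion (with HPMCAS-HF) in 20 mM Tris buffer with 0.5% methylcellulose + 0.5% HPMCAS-HF, pH 7.4. Plasma concentrations are total drug. Data are mean ± SD of three animals. F is based on 1 mg/kg rat iv data.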

[3] = Cmax in Sprague-Dawley rat at 3 mg/kg, po dosing of milled material in 0.5% methylcellulose; assay type: ADME, organism-based; set-up: dose 3 mg/kg, route oral; details: in vivo
Outline: (§3)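 Rat po dosing of milled material (2−25 μm premilling, about 190 nm postmilling) suspended in 0.5% methylcellulose. Plasma concentrations are total drug. Data are mean ± SD of three animals. F is calculated from 1 mg/kg rat iv data.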

[4] = AUC in Sprague-Dawley rat at 1 mg/kg, iv; assay type: ADME, organism-based; set-up: dose 1 mg/kg, route intravenous; details: plasma
Outline: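 Rats received 1 mg/kg iv in 10% N-methylpyrrolidone and 90% of a 30% SBE-CD solution. Plasma concentrations are total drug. Data are mean ± SD of three animals.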

[5] = AUC in Sprague-Dawley rat at 3 mg/kg, po dosing of milled material in 0.5% methylcellulose; assay type: ADME, organism-based; set-up: dose 3 mg/kg, route oral; details: in vivo; outline: as §3
[6] = Tmax in Beagle dog at 100 mg/kg, po administered as spray dried dispersion; assay type: ADME, organism-based, Canis lupus familiaris; set-up: dose 100 mg/kg, route oral; details: in vivo
Outline: (§4)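 Oral gavage in male beagle dogs at 10, 30 or 100 mg/kg, 5 mL/kg, as 25% spray dried dispersion in 20 mM Tris buffer in 0.5% methylcellulose and 0.5% HPMCAS-HF, pH 7.4. Plasma concentrations are total drug. Values are the mean of two animals. F is based on 1 mg/kg iv dog data.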

[7] = Tmax in Beagle dog at 30 mg/kg, po administered as spray dried dispersion; assay type: ADME, organism-based, Canis lupus familiaris; set-up: dose 30 mg/kg, route oral; details: in vivo; outline: as §4
[8] = Oral bioavailability in Beagle dog at 100 mg/kg administered as spray dried dispersion; assay type: ADME, organism-based, Canis lupus familiaris; details: in vivo; outline: as §4
[9] = AUC in Sprague-Dawley rat at 30 mg/kg, po dosing of milled material in 0.5% methylcellulose; assay type: ADME, organism-based; set-up: dose 30 mg/kg, route oral; details: in vivo; outline: as §3
[10] = Volume of distribution at steady state in Beagle dog at 1 mg/kg, iv; assay type: ADME, organism-based, Canis lupus familiaris; set-up: dose 1 mg/kg, route intravenous; details: in vivo, read-out: Vdss
Outline: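 Male beagle dogs received 1 mg/kg iv at 2 mL/kg in 5% DMA/75% PEG200/20% (30% SBE-CD). Plasma concentrations are reported as total drug. Parameters are means from two animals.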

[11] = Tmax in Sprague-Dawley rat at 3 mg/kg, po dosing of milled material in 0.5% methylcellulose; assay type: ADME, organism-based; set-up: dose 3 mg/kg, route oral; details: in vivo; outline: as §3
[12] = AUC in Beagle dog at 3 mg/kg, po administered as spray dried dispersion; assay type: ADME, organism-based, Canis lupus familiaris; set-up: dose 3 mg/kg, route oral; details: plasma
Outline: (§5)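 Male beagle dogs were dosed po at 3 mg/kg, 0.6 mL/kg, as 25% spray dried dispersion in 20 mM Tris buffer with 0.5% methylcellulose + 0.5% HPMCAS-HF, pH 7.4. Plasma concentrations are total drug. Values are the mean of two animals. F is calculated against 1 mg/kg iv dog data.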

[13] = Cmax in Sprague-Dawley rat at 30 mg/kg, po dosing of milled material in 0.5% methylcellulose; assay type: ADME, organism-based; set-up: dose 30 mg/kg, route oral; details: in vivo; outline: as §3
[14] = Oral bioavailability in Sprague-Dawley rat at 3 mg/kg dosed as milled material in 0.5% methylcellulose; assay type: ADME, organism-based; details: in vivo; outline: as §3
[15] = Tmax in Sprague-Dawley rat at 3 mg/kg, po dosing in 0.5% methylcellulose; assay type: ADME, organism-based; set-up: dose 3 mg/kg, route oral; details: in vivo; outline: as §1
[16] = Oral bioavailability in Sprague-Dawley rat at 30 mg/kg administered as spray dried dispersion; assay type: ADME, organism-based; details: in vivo; outline: as §2
[17] = AUC in Beagle dog at 10 mg/kg, po administered as spray dried dispersion; assay type: ADME, organism-based, Canis lupus familiaris; set-up: dose 10 mg/kg, route oral; details: plasma; outline: as §4
[18] = AUC in Sprague-Dawley rat at 3 mg/kg, po dosing in 0.5% methylcellulose; assay type: ADME, organism-based; set-up: dose 3 mg/kg, route oral; details: in vivo; outline: as §1
[19] = Tmax in Sprague-Dawley rat at 3 mg/kg, po administered as spray dried dispersion; assay type: ADME, organism-based; set-up: dose 3 mg/kg, route oral; details: in vivo; outline: as §2
[20] = Cmax in Beagle dog at 3 mg/kg, po administered as spray dried dispersion; assay type: ADME, organism-based, Canis lupus familiaris; set-up: dose 3 mg/kg, route oral; details: in vivo; outline: as §5
[21] = Cmax in Beagle dog at 100 mg/kg, po administered as spray dried dispersion; assay type: ADME, organism-based, Canis lupus familiaris; set-up: dose 100 mg/kg, route oral; details: in vivo; outline: as §4
[22] = Tmax in Beagle dog at 10 mg/kg, po administered as spray dried dispersion; assay type: ADME, organism-based, Canis lupus familiaris; set-up: dose 10 mg/kg, route oral; details: in vivo; outline: as §4
[23] = Half life in Beagle dog at 1 mg/kg, iv; assay type: ADME, organism-based, Canis lupus familiaris; set-up: dose 1 mg/kg, route intravenous; details: in vivo
Outline: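 Male beagle dogs received 1 mg/kg iv at 2 mL/kg in 5% dimethylacetamide/75% PEG200/20% (30% SBE-CD). Plasma concentrations are total drug. Values are the mean of two animals.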

[24] = Apparent permeability in MDCK2 cells; assay type: ADME, cell-based, Canis lupus familiaris, MDCK-II; details: dog, MDCK
[25] = Oral bioavailability in Sprague-Dawley rat at 30 mg/kg administered as milled material in 0.5% methylcellulose; assay type: ADME, organism-based; details: in vivo; outline: as §3
[26] = Tmax in Sprague-Dawley rat at 30 mg/kg, po administered as spray dried dispersion; assay type: ADME, organism-based; set-up: dose 30 mg/kg, route oral; details: in vivo

Cmax [1]: 24.2 ng/mL
bioavailability [2]: > 100%
Cmax [3]: 255 ng/mL
AUC [4]: 1360 ng·h/mL
AUC [5]: 3180 ng·h/mL
Tmax [6]: 1.5 h
Tmax [7]: 1 h
bioavailability [8]: 32%
AUC [9]: 12500 ng·h/mL
Vd [10]: 3.7 L/kg
Tmax [11]: 4.7 h
AUC [12]: 8580 ng·h/mL
Cmax [13]: 912 ng/mL
bioavailability [14]: 78%
Tmax [15]: 3 h
bioavailability [16]: > 100%
AUC [17]: 41000 ng·h/mL
AUC [18]: 312 ng·h/mL
Tmax [19]: 4.7 h
Cmax [20]: 812 ng/mL
Cmax [21]: 6030 ng/mL
Tmax [22]: 1 h
half-life [23]: 26.8 h
Papp [24]: 3.5 ×10⁻⁶ cm/s
bioavailability [25]: 31%
Tmax [26]: 4 h
SMILES: Cc1c(Oc2ccc(-n3cnnn3)cc2F)ncnc1N1C2CC3CC1CC(C2)N3C(=O)OC1(C)CC1
